Test results published in ChEMBL document CHEMBL4342467, “Discovery of a Novel Dual-Target Inhibitor of ERK1 and ERK5 That Induces Regulated Cell Death to Overcome Compensatory Mechanism in Specific Tumor Types” (J Med Chem, 2020).
Calls of active or inactive are those of the source. The rule behind the calls is not given here.

Experiments:
[1] = target: Mitogen-activated protein kinase; ERK1/ERK2 (Homo sapiens) (UniProt P27361+P28482); experiment: Inhibition of ERK1/2 in human MKN74 cells assessed as reduction in ERK1/2 phosphorylation at T202/Y204 residue at 0.5 uM measured up to 24 hrs by Western blot analysis; type: cell-based
Chain of Mitogen-activated protein kinase; ERK1/ERK2 (Homo sapiens) (P27361 whole entry, looked up): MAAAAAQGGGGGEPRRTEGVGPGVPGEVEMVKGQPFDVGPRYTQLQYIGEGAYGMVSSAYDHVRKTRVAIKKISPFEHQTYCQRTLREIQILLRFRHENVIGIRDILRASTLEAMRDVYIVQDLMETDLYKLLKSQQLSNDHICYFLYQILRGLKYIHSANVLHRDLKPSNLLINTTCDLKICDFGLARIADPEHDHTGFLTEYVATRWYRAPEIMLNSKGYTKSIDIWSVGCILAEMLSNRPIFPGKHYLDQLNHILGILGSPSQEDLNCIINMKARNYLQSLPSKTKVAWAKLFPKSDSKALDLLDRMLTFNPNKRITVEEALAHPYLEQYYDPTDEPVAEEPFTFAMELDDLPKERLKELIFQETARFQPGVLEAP
Chain of Mitogen-activated protein kinase; ERK1/ERK2 (Homo sapiens) (P28482 whole entry, looked up): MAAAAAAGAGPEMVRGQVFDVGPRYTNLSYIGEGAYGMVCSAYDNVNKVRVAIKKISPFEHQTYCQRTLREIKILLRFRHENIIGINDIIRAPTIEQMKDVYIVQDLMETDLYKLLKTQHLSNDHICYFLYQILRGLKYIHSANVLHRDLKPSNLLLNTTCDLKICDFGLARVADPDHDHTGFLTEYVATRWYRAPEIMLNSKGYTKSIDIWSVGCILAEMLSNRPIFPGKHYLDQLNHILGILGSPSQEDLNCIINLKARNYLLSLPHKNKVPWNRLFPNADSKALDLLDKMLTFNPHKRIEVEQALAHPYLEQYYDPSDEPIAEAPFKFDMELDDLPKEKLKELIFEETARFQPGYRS

[2] = Oral bioavailability in Sprague-Dawley rat at 10 mg/kg by LC-MS analysis; type: ADME, organism-based; details: in vivo
Outline: (§1)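 Two groups of rats (3 per group) received a single dose, either 1 mg/kg i.v. or 10 mg/kg p.o. Plasma concentrations were followed to derive Tmax, Cmax, T1/2, AUC and F. Data are from triple testing (± standard deviation).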

[3] = Effect on Ras/Raf/MEK/ERK signaling in human MKN74 cells assessed as change in Raf expression at 0.5 uM measured up to 24 hrs by Western blot analysis; type: cell-based
Outline: (§2)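 MKN-74 cells exposed to 0.5 μM for 0, 6, 12 and 24 h. Ras, Raf, p-MEK1/2, MEK1/2, p-JNK, JNK, p-p38 and p38 immunoblotted, with GAPDH as loading control.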

MKN-74 [4] = experiment: Induction of autophagy in human MKN74 cells harboring ATG5 siRNA assessed as increase in LC3-2 expression at 0.5 uM by Western blot analysis; type: functional, cell-based
Outline: (§3)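 MKN-74 cells transfected with ATG5 or negative-control siRNA for the indicated times, then 0.5 μM. ATG5, LC3 and p62 immunoblotted, with GAPDH loading control.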

[5] = Tmax in Sprague-Dawley rat at 10 mg/kg, po by LC-MS analysis; type: ADME, organism-based; details: in vivo; outline: as §1
MKN-74 [6] = experiment: Induction of autophagy in human MKN74 cells harboring ATG5 siRNA assessed as increase in p62 degradation at 0.5 uM by Western blot analysis; type: functional, cell-based; outline: as §3
[7] = Effect on Ras/Raf/MEK/ERK signaling in human MKN74 cells assessed as change in JNK phosphorylation at Thr183/Tyr185 residue at 0.5 uM measured up to 24 hrs by Western blot analysis; type: cell-based; outline: as §2
HeLa = experiment: Antiproliferative activity against human HeLa cells assessed as reduction in cell viability measured after 24 hrs; type: functional, cell-based
MKN-74 [8] = experiment: Cytotoxicity against human MKN74 cells harboring siRNA assessed as reduction in cell viability at 0.5 uM by MTT assay; type: functional, cell-based
Outline: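 MKN-74 cells transfected with ATG5-specific or negative-control siRNA for the indicated times, then treated with 0.5 μM. Viability read by MTT assay.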

[9] = Cmax in Sprague-Dawley rat at 10 mg/kg, po by LC-MS analysis; type: ADME, organism-based; set-up: dose 10 mg/kg, route oral; details: in vivo
Outline: (§4)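 Rats, two groups of 3; single i.v. dose 1 mg/kg or oral dose 10 mg/kg. Plasma concentration-time profiles used to derive T1/2, Tmax, Cmax, AUC0-t, AUC0-∞ and oral bioavailability. Data from triplicate testing, ± standard deviation.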

[10] = target: Mitogen-activated protein kinase 7 (Homo sapiens) (UniProt Q13164); experiment: Inhibition of ERK5 (unknown origin) at 1 uM by Z'-Lyte assay relative to control
Chain of Mitogen-activated protein kinase 7 (Homo sapiens) (Q13164 2-816 limits assumed): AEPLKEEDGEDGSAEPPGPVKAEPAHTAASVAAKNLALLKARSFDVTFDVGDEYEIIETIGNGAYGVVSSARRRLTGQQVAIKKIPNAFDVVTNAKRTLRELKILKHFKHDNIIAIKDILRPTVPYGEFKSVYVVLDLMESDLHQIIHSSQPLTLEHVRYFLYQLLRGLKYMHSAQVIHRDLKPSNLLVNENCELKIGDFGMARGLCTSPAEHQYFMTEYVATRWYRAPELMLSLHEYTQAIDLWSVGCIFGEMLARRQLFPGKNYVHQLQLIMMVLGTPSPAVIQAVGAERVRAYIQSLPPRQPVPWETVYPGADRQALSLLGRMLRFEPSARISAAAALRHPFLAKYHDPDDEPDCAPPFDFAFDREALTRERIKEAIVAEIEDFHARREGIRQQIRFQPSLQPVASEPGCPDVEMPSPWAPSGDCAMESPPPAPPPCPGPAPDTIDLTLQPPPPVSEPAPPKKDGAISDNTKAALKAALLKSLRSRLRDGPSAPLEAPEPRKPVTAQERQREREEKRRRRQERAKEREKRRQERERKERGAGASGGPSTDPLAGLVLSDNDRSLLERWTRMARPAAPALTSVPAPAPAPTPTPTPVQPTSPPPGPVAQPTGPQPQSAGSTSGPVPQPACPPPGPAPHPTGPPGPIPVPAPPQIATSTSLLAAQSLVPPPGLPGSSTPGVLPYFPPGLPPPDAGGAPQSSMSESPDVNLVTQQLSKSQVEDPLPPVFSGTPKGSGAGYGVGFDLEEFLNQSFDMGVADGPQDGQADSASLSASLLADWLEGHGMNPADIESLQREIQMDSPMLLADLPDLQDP

MKN-74 [11] = experiment: Induction of autophagy in human MKN74 cells assessed as increase in LC3-2 expression at 0.5 uM measured up to 24 hrs by Western blot analysis; type: functional, cell-based
Outline: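 MKN-74 cells treated with 0.5 μM; LC3 (LC3-II) and p62 levels analyzed by immunoblotting.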

MKN-74 [12] = experiment: Induction of autophagy in human MKN74 cells assessed as increase in LC3-2 expression at 0.5 uM measured after 24 hrs in presence of autophagy inhibitor 3-methyladenine by Western blot analysis; type: functional, cell-based
Outline: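 MKN-74 cells given 0.5 μM for 24 h with or without 3-MA; LC3 and p62 immunoblotted.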

HL-60 [13] = experiment: Antitumor activity against human HL60 cells xenografted in BALB/c mouse assessed as reduction in tumor weight at 50 mg/kg, po administered once daily for 16 days measured post-last dose; type: functional, organism-based
Outline: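 Female nude mice bearing subcutaneous xenografts (8 per group) received vehicle or 50 mg/kg p.o. once daily for 16 days. Excised tumors weighed and compared with control group.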

[14] = Half life in Sprague-Dawley rat at 1 mg/kg, iv by LC-MS analysis; type: ADME, organism-based; details: in vivo; outline: as §4
MKN-74 [15] = experiment: Induction of cytoplasmic vacuolization in human MKN74 cells; type: functional, cell-based
HL-60 [16] = experiment: Antiproliferative activity against human HL60 cells assessed as reduction in cell viability measured after 24 hrs; type: functional, cell-based; details: HL-60, 24 h
[17] = target: Mitogen-activated protein kinase 1 (Homo sapiens) (UniProt P28482); experiment: Inhibition of ERK2 (unknown origin) at 1 uM by Z'-Lyte assay relative to control
Chain of Mitogen-activated protein kinase 1 (Homo sapiens) (P28482 whole entry, the tested form may be a part): as the sequence (P28482 whole entry, looked up) above

[18] = target: Mitogen-activated protein kinase 3 (Homo sapiens) (UniProt P27361); experiment: Inhibition of wild-type human full length ERK1 (M1 to P379 residues) expressed in bacterial expression system at 1 uM by Kinomescan method relative to control
Chain of Mitogen-activated protein kinase 3 (Homo sapiens) (P27361 whole entry, the tested form may be a part): as the sequence (P27361 whole entry, looked up) above
Outline: (§5)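 KINOMEscan binding assays over a 100-kinase panel, with test compound at 1 μM. Results are given as % inhibition.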

Mus musculus [19] = experiment: In vivo inhibition of ERK5 in BALB/c mouse xenografted with human MKN74 cells assessed as reduction in ERK5 phosphorylation at 50 mg/kg, po administered once daily for 16 days measured post-last dose by Western blot analysis; type: functional, organism-based
Outline: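 Two individual tumors excised from xenograft mice were lysed. ERK1/2, p-ERK1/2, ERK5 and p-ERK5 detected by western blot.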

[20] = target: Mitogen-activated protein kinase 7 (Homo sapiens) (UniProt Q13164); experiment: Inhibition of wild-type human partial length ERK5 (M1 to A409 residues) expressed in bacterial expression system at 1 uM by Kinomescan method relative to control; outline: as §5
[21] = AUC (0 to t) in Sprague-Dawley rat at 1 mg/kg, iv by LC-MS analysis; type: ADME, organism-based; details: in vivo; outline: as §4
Mus musculus [22] = experiment: In vivo inhibition of ERK1/2 in BALB/c mouse xenografted with human MKN74 cells assessed as reduction in phosphorylated ERK1/2 expression at 50 mg/kg, po administered once daily for 16 days measured post-last dose by immunohistochemical analysis; type: functional, organism-based
Outline: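 Tumors excised from control and 50 mg/kg p.o.-treated xenograft mice were immunostained for Ki-67, p-ERK1/2 and p-ERK5. Positive-cell percentage quantified and compared with control.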

[23] = target: Mitogen-activated protein kinase 7 (Homo sapiens) (UniProt Q13164); experiment: Inhibition of ERK5 in human MKN74 cells harboring ERK1/2 siRNA assessed as reduction in ERK5 phosphorylation at 0.5 uM by Western blot analysis; type: cell-based
Outline: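 MKN-74 cells were transfected with ERK1/2-specific siRNA or negative-control siRNA, then exposed to compound. ERK1/2, p-ERK1/2, ERK5 and p-ERK5 were read by immunoblotting, with GAPDH as loading control.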

[24] = target: Mitogen-activated protein kinase 7 (Homo sapiens) (UniProt Q13164); experiment: Inhibition of ERK5 in human MKN74 cells harboring ERK1/2 siRNA assessed as reduction in ERK5 phosphorylation at 0.5 uM by immunofluorescence assay; type: cell-based
Outline: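 ERK1/2-specific or negative-control siRNA was transfected into MKN-74 cells for the indicated times, followed by compound at 0.5 μM. p-ERK1/2 and p-ERK5 puncta were detected by immunocytochemistry.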

[25] = AUC (0 to infinity) in Sprague-Dawley rat at 10 mg/kg, po by LC-MS analysis; type: ADME, organism-based; set-up: dose 10 mg/kg, route oral, time infinity; details: in vivo; outline: as §4

inhibition [1]: Active | bioavailability [2]: 27.6% | Tmax [5]: 45 min | IC50 (HeLa): > 50 µM | Cmax [9]: 1560 ng/mL | inhibition [10]: 89.3% | half-life [14]: 57 min | IC50 (HL-60 [16]): 1260 nM | inhibition [17]: 92.7% | inhibition [18]: 94% | inhibition [20]: 87% | AUC(0-t) [21]: 1840 ng·h/mL | inhibition [23]: Active | inhibition [24]: Active | AUC(0-inf) [25]: 5180 ng·h/mL
SMILES: NC(=O)c1c(NC(=O)c2ccccc2Cl)sc2c1CCN(C(=S)Nc1ccccc1Cl)C2
Activity [3]: inactive | Activity (MKN-74 [4]): inactive | Activity (MKN-74 [6]): inactive | Activity [7]: inactive | Activity (MKN-74 [8]): Active | Activity (MKN-74 [11]): Active | Activity (MKN-74 [12]): inactive | Activity (HL-60 [13]): Active | Activity (MKN-74 [15]): Active | inhibition (Mus musculus [19]): Active | inhibition (Mus musculus [22]): Active
